Article PMC6906348 (Therapeutic Advances in Medical Oncology, 2019)

System: patients with MET-dysregulated advanced hepatocellular carcinoma (HCC)
Test: Antitumor activity per RECIST 1.1
Assay type: in vivo, human
Settings: for Best overall response: Unknown: RECIST 1.1 data do not qualify for PD, PR, or SD
In short: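 Asia-Pacific patients with advanced HCC received oral test compound twice daily in continuous 21-day cycles: 300 mg capsules (dose-determining), or 600 mg capsules or 400 mg tablets (expansion), until progression or toxicity. Investigator read response per RECIST 1.1 on CT, or contrast MRI if CT was contraindicated. MET-high meant IHC 3+ in ⩾50% tumor cells, or 2+ in ⩾50% plus FISH GCN ⩾5.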

[1] = Dose-determining n = 8 (300 mg BID capsules)
[2] = Dose-expansion, All patients n = 30
[3] = Dose-expansion, MET-high n = 10
[4] = MET-high expansion group (n = 10)
[5] = MET-high expansion group, 1 patient

## CNC(=O)c1ccc(-c2cnc3ncc(Cc4ccc5ncccc5c4)n3n2)cc1F [capmatinib]
[1]
  Best overall response: Complete response (CR): 0 n (%)
  Best overall response: Partial response (PR): 0 n (%)
  Best overall response: Progressive disease: 3 (38) n (%)
  Best overall response: Unconfirmed CR: 0 n (%)
  Best overall response: Unconfirmed PR: 0 n (%)
  Disease control rate (CR + PR + SD) (95% CI): 2 (25) (3.2−65.1) n (%)
  Overall response rate (CI 95%): 0 (0−36.9) n (%)
  Best overall response: Unknown: 3 (38) n (%)
[2]
  Best overall response: Complete response (CR): 1 (3) n (%)
  Best overall response: Partial response (PR): 2 (7) n (%)
  Best overall response: Progressive disease: 16 (53) n (%)
  Best overall response: Unconfirmed CR: 0 n (%)
  Best overall response: Unconfirmed PR: 1 (3) n (%)
  Disease control rate (CR + PR + SD) (95% CI): 10 (33) (17.3−52.8) n (%)
  Overall response rate (CI 95%): 3 (10) (2.1−26.5) n (%)
  Best overall response: Unknown: 4 (13) n (%)
[3]
  Best overall response: Complete response (CR): 1 (10) n (%)
  Best overall response: Partial response (PR): 2 (20) n (%)
  Best overall response: Progressive disease: 4 (40) n (%)
  Best overall response: Unconfirmed CR: 0 n (%)
  Best overall response: Unconfirmed PR: 1 (10) n (%)
  Disease control rate (CR + PR + SD) (95% CI): 5 (50) (18.7−81.3) n (%)
  Overall response rate (CI 95%): 3 (30) (6.7−65.2) n (%)
  Best overall response: Unknown: 1 (10) n (%)
Dose-expansion, MET-low n = 20
  Best overall response: Complete response (CR): 0 n (%)
  Best overall response: Partial response (PR): 0 n (%)
  Best overall response: Progressive disease: 12 (60) n (%)
  Best overall response: Unconfirmed CR: 0 n (%)
  Best overall response: Unconfirmed PR: 0 n (%)
  Disease control rate (CR + PR + SD) (95% CI): 5 (25) (8.7−49.1) n (%)
  Overall response rate (CI 95%): 0 (0−16.8) n (%)
  Best overall response: Unknown: 3 (15) n (%)
[4]
  number of complete responses: 1
  number of partial responses: 2
[5]
  duration of durable complete response: > 600 days
  duration of durable partial response: > 600 days
All expansion patients (n = 30), regardless of MET status
  overall response rate: 10%
At data cut-off, still on treatment
  time on treatment of two responding patients: over 600 days
Expansion stage
  patients with MET-high status achieving tumor shrinkage: 6/10
Expansion stage, MET-high (n = 10)
  overall response rate: 30%
